GSTO1 inh: blocks human GSTO1 in RBBP9 counter-screen. P78417. recombinant GSTO1, activity-based probe fluorescence polarization. inhibition, % at 5.96 µM. 300,000 compounds, 1.1% hits. AID 1974;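 active means inhibition above the campaign mean inhibition plus 3 SD, cut at about 35% in these data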
Target sequence (P78417 whole entry, looked up): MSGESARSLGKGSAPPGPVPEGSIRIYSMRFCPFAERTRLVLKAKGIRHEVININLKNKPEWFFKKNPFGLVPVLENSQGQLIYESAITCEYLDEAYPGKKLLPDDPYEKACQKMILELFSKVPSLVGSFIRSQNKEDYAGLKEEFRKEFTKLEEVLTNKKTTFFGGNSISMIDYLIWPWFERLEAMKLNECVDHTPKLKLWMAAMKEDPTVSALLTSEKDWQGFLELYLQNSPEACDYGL
PP1 counter: PP1-alpha (human) inhibition in PP5 counter-screen; purified PP1alpha, OMFP fluorescence; inhibition, % at 6.7 µM; 320,000 compounds, 0.9% hits;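 active means inhibition above the mean inhibition of all tested compounds plus 3 SD, computed separately for each screening campaign, cut at about 15% in these data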
Apaf1 inhib: human Apaf-1 inhibition; reconstituted apoptosome caspase-3 activity, DEVD-Rh110 fluorescence; 330,000 compounds, 0.71% hits; inhibition, % at 20 µM; O14727; active means inhibition of at least 40% at 20 µM
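System: reconstituted apoptosome with Apaf-1, cytochrome c, caspase-9, procaspase-3, dATP; Signal: Rh110 fluorescence intensity; Schedule: 30 min compound preincubation, 50 min activation, room temperature; Reagent: cytochrome c trigger plus (Z-DEVD)2-Rh110 caspase-3 substrate.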
PP5 inh: inhibitors of human protein phosphatase 5 (PP5). P53041. purified PP5c, OMFP substrate fluorescence. inhibition, % at 6.7 µM. 320,000 compounds, 0.18% hits;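 active means inhibition above the campaign's mean inhibition across all tested compounds plus 3 SD, cut at about 9.5% in these data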
Target sequence (P53041 whole entry, looked up): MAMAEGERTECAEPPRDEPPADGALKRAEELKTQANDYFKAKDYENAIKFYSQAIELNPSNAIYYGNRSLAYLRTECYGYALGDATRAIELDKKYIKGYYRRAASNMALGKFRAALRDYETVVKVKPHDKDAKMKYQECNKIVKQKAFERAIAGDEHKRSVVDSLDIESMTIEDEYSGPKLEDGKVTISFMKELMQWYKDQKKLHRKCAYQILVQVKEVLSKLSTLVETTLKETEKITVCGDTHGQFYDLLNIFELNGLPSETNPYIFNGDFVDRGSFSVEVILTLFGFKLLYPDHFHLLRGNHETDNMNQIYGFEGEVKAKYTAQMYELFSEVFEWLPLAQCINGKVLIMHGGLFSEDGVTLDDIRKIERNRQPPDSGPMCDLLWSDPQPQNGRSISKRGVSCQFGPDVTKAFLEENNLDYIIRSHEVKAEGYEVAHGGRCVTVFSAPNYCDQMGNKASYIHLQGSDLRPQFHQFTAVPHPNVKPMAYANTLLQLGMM
TDP2 inh: blocks human TDP2 phosphodiesterase activity. recombinant TDP2, T5PNP hydrolysis, p-nitrophenol absorbance 415 nm. inhibition, % at 12.8 µM. AID 720702. O95551. 370,000 compounds, 0.34% hits;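 active means inhibition above the mean of all tested compounds plus 3 SD, set per campaign, cut at about 25% in these data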
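test system = human TDP2 enzyme | input = TDP2 enzyme at 120 nM final | medium = 50 mM Tris-HCl pH 7.5 with Mg2+, KCl, DTT, BSA | also added = T5PNP substrate, 5 mM | times = 2 h at 37 °C | technique = epi absorbance | benchmarks = high control without enzyme, low control DMSO plus TDP2 | replication = each compound tested once, singlicate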
GSTO1 inh conf: confirmation of human GSTO1 inhibitors; 2,400 compounds, 54% hits; inhibition, % at 5.96 µM; shares compounds with GSTO1 inh; AID 2176; recombinant GSTO1, probe fluorescence polarization;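 active means inhibition above the primary screen's cutoff, its mean inhibition plus 3 SD, cut at about 35% in these data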;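 further: loss of polarization as inhibitors block binding of rhodamine sulfonate ester activity probe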
PP5 conf: confirmation of human PP5 phosphatase inhibitors | shares compounds with PP5 inh | Purified PP5, fluorogenic phosphatase substrate, fluorescence | inhibition, % at 6.7 µM | 460 compounds, 22% hits; in the data active means inhibition above about 9.5%
PP1 inh counter: PP1 phosphatase inhibition, counter-screen for PP5 inhibitors. shares compounds with PP5 inh. PP1 enzyme, fluorescent phosphatase substrate. inhibition, % at 6.7 µM. 460 compounds, 4% hits; in the data active means inhibition above about 16%
Apaf-1 inh conf2: confirmation of Apaf-1 inhibitors | inhibition, % at 20 µM | 1,800 compounds, 25% hits | reconstituted apoptosome, caspase-3 DEVD-Rh110 fluorescence | shares compounds with Apaf1 inhib | AID 504614;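 active means mean inhibition of at least 40% at 20 µM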
Rh110 interf inh: counter-screen for Apaf-1 inhibitors: fluorescence interference | 1,800 tested, under 10 active | shares compounds with Apaf1 inhib | Rh110 fluorescence interference, quenched caspase reaction | activation (fluorescence interference), % at 20 µM;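 active means signal rise of 40% or more at 20 µM, treated as a fluorescence artifact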
Apaf1 inh interf: counter-screen for Apaf-1 inhibitors: fluorescence interference, dose response; shares compounds with Apaf1 inhib; fluorescence interference counterscreen, Apaf-1 assay format; IC50, µM; 460 tested, under 10 active; AID 588538; call rule not given here
TDP2 inh conf: human TDP2 inhibition, confirmation; shares compounds with TDP2 inh; recombinant human TDP2, absorbance read-out; inhibition, % at 12.8 µM; 1,100 compounds, 22% hits; in the data active means inhibition above about 25%
Each line names hits and unclear results; the compound was inactive in the other large screens (follow-up assays come after a bar, where shown). Compounds with a hit are over-represented: about 2.1% of the library has one in this group of screens.

CCOc1ccc(NC(=S)Nc2ccc3nsnc3c2)cc1	GSTO1 inh 87, PP5 inh 12, TDP2 inh 72 | GSTO1 inh conf 81 | PP5 conf 49 | PP1 inh counter inactive | TDP2 inh conf 74
CC(=O)Nc1ccc(NS(=O)(=O)c2ccccc2)c2ccccc12	none
Cn1c(=O)c(N)c2c3c(c(Br)ccc31)C(=O)c1ccccc1-2	none
COC(=O)C1=C(C)N(C)C(=NCC2CC2)NC1c1cccc(Cl)c1 (centres undefined)	none (no result: GSTO1 inh, PP1 counter, Apaf1 inhib, PP5 inh)
COc1ccc(N(CCOc2ccccc2)S(=O)(=O)c2ccccc2)cc1	none (no result: GSTO1 inh)
CCCCn1c(NS(=O)(=O)c2ccccc2)c(S(=O)(=O)c2ccc(C)cc2)c2nc3ccccc3nc21	GSTO1 inh 92, TDP2 inh 89 (no result: Apaf1 inhib) | GSTO1 inh conf 83 | TDP2 inh conf 95
CC(C)Nc1nc(NC(C)C)nc(C(N)=O)n1	PP5 inh 11 | PP5 conf inactive | PP1 inh counter inactive
Cc1ccc(C(=O)Oc2ccc(N3C(=O)CCC3=O)c(C)c2)cc1	none
Cc1[nH][nH]c(=O)c1C(c1ccc(-c2ccccc2C(=O)O)o1)c1c(C)[nH][nH]c1=O	GSTO1 inh 70, TDP2 inh 45 (no result: Apaf1 inhib) | GSTO1 inh conf inactive | TDP2 inh conf 39
CCCCOc1ccc(C(=O)Nc2ccc(N3CCN(C(C)=O)CC3)cc2)cc1	PP5 inh 12 | PP5 conf inactive | PP1 inh counter inactive
C/C(=C/C(=O)N1CCc2ccccc21)C(=O)O	none
CCOc1ccc2noc3c2c1C(=O)c1ccccc1-3	GSTO1 inh 40, Apaf1 inhib 76, TDP2 inh 39 | GSTO1 inh conf inactive | Apaf-1 inh conf2 56 | Rh110 interf inh inactive | TDP2 inh conf 34
CC1=NN(c2ccc(C)c(C)c2)C(=O)C1C(c1cccc(O)c1)C1C(=O)N(c2ccc(C)c(C)c2)N=C1C (centres undefined)	GSTO1 inh 51, Apaf1 inhib 87, TDP2 inh 80 | GSTO1 inh conf inactive | TDP2 inh conf inactive
CC(=O)c1ccc(NC2=C(N3CCOCC3)C(=O)c3ccccc3C2=O)cc1	GSTO1 inh 39, Apaf1 inhib 80, PP5 inh 10, TDP2 inh 54 | GSTO1 inh conf inactive | PP5 conf 16 | PP1 inh counter inactive | Apaf-1 inh conf2 46 | Rh110 interf inh inactive | Apaf1 inh interf inactive | TDP2 inh conf 38
O=C(Nc1ccc(Nc2ccccc2)cc1)c1cccc(F)c1	PP5 inh 9.8 | PP5 conf inactive | PP1 inh counter inactive
O=C(NCc1ccc2c(c1)OCO2)c1ccc(CN2CCc3ccccc3C2)cc1	none
CC(=O)N(/N=C1\Sc2ccccc2C1=O)c1ccccc1C	GSTO1 inh 41, Apaf1 inhib 90, TDP2 inh 63 | GSTO1 inh conf 71 | Apaf-1 inh conf2 85 | Rh110 interf inh inactive | Apaf1 inh interf inactive | TDP2 inh conf 63
COC(=O)c1cccc(-n2c(C)cc(O)cc2=O)c1	none (no result: GSTO1 inh, PP1 counter, Apaf1 inhib, PP5 inh)
COc1ccc(NC(=S)Nc2ccc3nsnc3c2)cc1	GSTO1 inh 86, Apaf1 inhib 97, PP5 inh 12, TDP2 inh 76 | GSTO1 inh conf 80 | PP5 conf 47 | PP1 inh counter inactive | Apaf-1 inh conf2 97 | Rh110 interf inh inactive | Apaf1 inh interf inactive | TDP2 inh conf 80
COC(=O)C1(C)NC(c2ccc(O)cc2)C2C(=O)N(c3ccc(F)cc3)C(=O)C21 (centres undefined)	PP5 inh 10 | PP5 conf inactive | PP1 inh counter inactive
Cc1ccc(S(=O)(=O)N2CCOCC2)cc1NC(=O)COC(=O)c1ccc(Br)cc1	none (no result: GSTO1 inh, PP1 counter, PP5 inh)
Cc1[nH]n(-c2ccccc2)c(=O)c1C(=O)Nc1ccccc1	none
Cc1[nH]n(-c2ccccc2)c(=O)c1C(c1ccc(C(=O)O)cc1)c1c(C)[nH]n(-c2ccccc2)c1=O	GSTO1 inh 60, Apaf1 inhib 71, TDP2 inh 99 | GSTO1 inh conf inactive | Apaf-1 inh conf2 inactive | Rh110 interf inh inactive | TDP2 inh conf 25
COc1cccc(/C=C2\CC3(OC(=O)C4CCCCC4)CCCN2C3)c1 (centres undefined)	none (no result: GSTO1 inh, PP1 counter, Apaf1 inhib, PP5 inh)
COC(=O)c1ccc(-c2ccc(C(c3c(C)[nH][nH]c3=O)c3c(C)[nH][nH]c3=O)o2)cc1	GSTO1 inh 38, Apaf1 inhib 44, TDP2 inh 26 | GSTO1 inh conf inactive | Apaf-1 inh conf2 42 | Rh110 interf inh inactive | Apaf1 inh interf inactive | TDP2 inh conf 25
CCn1nnc(-c2ccccc2NS(=O)(=O)c2ccc(S(=O)(=O)N(C)C3CCCCC3)cc2)n1	PP5 inh 12 | PP5 conf inactive | PP1 inh counter inactive
CCC(CC)C(=O)Nc1cccc(C(=O)Nc2ccc(S(N)(=O)=O)cc2)c1	none
COc1cc(CNc2ccc(O)cc2)cc(Br)c1OCc1ccccc1	GSTO1 inh 53, TDP2 inh 36 | GSTO1 inh conf inactive | TDP2 inh conf inactive
CN(C)c1ccc(CCc2ccc(N)cc2)cc1	none
COc1ccc(-c2[nH][nH]c(=O)c2NC(=O)c2ccccc2Br)cc1	none (no result: GSTO1 inh, PP1 counter, Apaf1 inhib, PP5 inh)
COC(=O)[C@]12C[C@H](CC(=O)NCC34CC5CC(CC(C5)C3)C4)C(=O)N(Cc3ccccc3)C1=C[C@H](COCc1ccccc1)O[C@@H]2C	none (no result: GSTO1 inh, PP1 counter, Apaf1 inhib, PP5 inh)

Source: PubChem (several laboratories)
